Results as given in ChEMBL document CHEMBL1134963, “Synthesis and muscarinic M(2) subtype antagonistic activity of enantiomeric pairs of 3-demethylhimbacine (3-norhimbacine) and its C(4)-epimer” (Bioorg Med Chem Lett, 2002).

How the values were obtained:
[1] = target: T1, Muscarinic acetylcholine receptor M1 (Rattus norvegicus, UniProt P08482); test: The compound was tested in vitro for binding activity against M1 muscarinic receptor in homogenates of the cerebral cortex of rat using [3H]pirenzepine as radioligand; assay type: tissue-based
T1 sequence (P08482 whole entry): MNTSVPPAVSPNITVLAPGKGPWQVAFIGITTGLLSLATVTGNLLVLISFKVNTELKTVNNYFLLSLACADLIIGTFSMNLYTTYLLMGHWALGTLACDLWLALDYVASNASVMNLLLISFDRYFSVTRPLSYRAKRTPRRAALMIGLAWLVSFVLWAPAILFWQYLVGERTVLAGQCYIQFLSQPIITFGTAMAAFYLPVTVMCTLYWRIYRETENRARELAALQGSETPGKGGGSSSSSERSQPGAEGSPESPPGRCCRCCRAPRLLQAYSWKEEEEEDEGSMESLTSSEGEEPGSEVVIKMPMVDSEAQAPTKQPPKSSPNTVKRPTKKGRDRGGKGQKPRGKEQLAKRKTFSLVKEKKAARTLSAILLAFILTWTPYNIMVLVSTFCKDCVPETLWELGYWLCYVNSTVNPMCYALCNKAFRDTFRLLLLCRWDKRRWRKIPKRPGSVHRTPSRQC
Outline: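 Rat cerebral cortex homogenate with [3H]-pirenzepine in 50 mM Tris buffer pH 7.4, 25 °C for 90 min. Bound ligand is separated by rapid GF-B filtration and counted by liquid scintillation. Non-specific binding is defined with 2 μM atropine. Compounds in DMSO, below 0.1% final. Ki = IC50/(1 + L/Kd) by Cheng–Prusoff.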

[2] = target: T2, Muscarinic acetylcholine receptor M2 (Rattus norvegicus, UniProt P10980); test: The compound was tested in vitro for binding activity against M2 muscarinic receptor in homogenates of the brainstem of rat using [3H]quinuclidinyl benzilate (QNB) as radioligand; assay type: tissue-based, Brain
T2 sequence (P10980 whole entry): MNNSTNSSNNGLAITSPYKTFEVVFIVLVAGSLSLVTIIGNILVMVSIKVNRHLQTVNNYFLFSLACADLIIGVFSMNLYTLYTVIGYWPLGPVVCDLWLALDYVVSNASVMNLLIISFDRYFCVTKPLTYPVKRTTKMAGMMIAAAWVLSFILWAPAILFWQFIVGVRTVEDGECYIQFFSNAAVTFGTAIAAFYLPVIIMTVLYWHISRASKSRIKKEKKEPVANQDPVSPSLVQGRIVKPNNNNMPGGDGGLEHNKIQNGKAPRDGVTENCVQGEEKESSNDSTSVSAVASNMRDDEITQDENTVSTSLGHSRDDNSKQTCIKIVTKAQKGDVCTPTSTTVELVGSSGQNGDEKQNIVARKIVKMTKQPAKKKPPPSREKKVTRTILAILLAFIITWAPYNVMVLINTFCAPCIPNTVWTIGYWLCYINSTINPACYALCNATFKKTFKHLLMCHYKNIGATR
Outline: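 Competition binding on rat brainstem homogenate with [3H]-QNB in 50 mM Tris buffer (pH 7.4) for 90 min at 25 °C. Separation is by rapid GF-B filtration with scintillation counting. 2 μM atropine defines non-specific binding. DMSO stays under 0.1%. Ki is taken from IC50 via Cheng–Prusoff using radioligand concentration and Kd.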

C[C@H]1CCC[C@H](/C=C/[C@H]2[C@H]3COC(=O)[C@H]3C[C@H]3CCCC[C@@H]32)N1C (stereo in doubt)
Ki [1]: 1000 nM
Ki [2]: 794 nM

C[C@H]1CCC[C@H](/C=C/[C@@H]2[C@H]3COC(=O)[C@H]3C[C@H]3CCCC[C@@H]32)N1C (stereo in doubt)
Ki [1]: 501 nM
-Log Ki [2]: 6.4

C[C@H]1CCC[C@H](/C=C/[C@H]2[C@H]3COC(=O)[C@H]3C[C@H]3CCCC[C@@H]32)N1C (stereo in doubt; 2)
Ki [1]: 39.8 nM
Ki [2]: 7.94 nM

C[C@H]1CCC[C@H](/C=C/[C@@H]2[C@H]3COC(=O)[C@H]3C[C@H]3CCCC[C@@H]32)N1C (stereo in doubt; 3)
Ki [1]: 631 nM
Ki [2]: 398 nM

C[C@@H]1OC(=O)[C@H]2C[C@H]3CCCC[C@@H]3[C@@H](/C=C/[C@H]3CCC[C@H](C)N3C)[C@@H]12 [HIMBACINE]
Ki [1]: 79.4 nM
Ki [2]: 12.6 nM
